The values that follow come from ChEMBL document CHEMBL1155427, “Dopamine receptor ligands. Part 18: (1) modification of the structural skeleton of indolobenzazecine-type dopamine receptor antagonists” (J Med Chem, 2010).

The source made the active and inactive calls. The rule behind the calls is not given here.

Broadly, the Ki is a measure of affinity in units of concentration, obtained from inhibition or displacement.

Assay [1] has as its target T1, D(1A) dopamine receptor (Homo sapiens, UniProt P21728). Put plainly: Antagonist activity at human dopamine D1 receptor expressed in HEK293 cells assessed as inhibition of SKF-38393-induced calcium influx. It counts as functional, cell-based. The gist of the method: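 HEK293 cells stably expressing the human D1 receptor were loaded with a fluorescent dye. Cells were preincubated with rising concentrations of test ligand, then SKF 38393 agonist was injected. Ca2+-induced fluorescence was read on a microplate reader.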

Assay [2] has as its target T2, D(2) dopamine receptor (Homo sapiens, UniProt P14416). Put plainly: Antagonist activity at human dopamine D2L receptor expressed in HEK293 cells assessed as inhibition of quinpirole-induced calcium influx.
The target in assay [3] is T3, D(4) dopamine receptor (Homo sapiens, UniProt P21917).
T3 sequence (P21917 whole entry): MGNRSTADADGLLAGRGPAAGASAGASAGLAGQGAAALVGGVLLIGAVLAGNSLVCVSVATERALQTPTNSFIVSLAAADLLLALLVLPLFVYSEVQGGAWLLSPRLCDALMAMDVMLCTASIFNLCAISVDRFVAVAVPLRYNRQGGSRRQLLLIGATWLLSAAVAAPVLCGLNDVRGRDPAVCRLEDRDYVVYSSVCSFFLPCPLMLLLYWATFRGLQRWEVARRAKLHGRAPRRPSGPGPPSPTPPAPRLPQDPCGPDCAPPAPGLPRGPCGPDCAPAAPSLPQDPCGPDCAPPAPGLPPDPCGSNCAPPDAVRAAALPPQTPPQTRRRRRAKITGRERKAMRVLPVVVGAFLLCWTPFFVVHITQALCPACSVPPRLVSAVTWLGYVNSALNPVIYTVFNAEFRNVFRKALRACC
Put plainly: Displacement of [3H]radioligand from human recombinant dopamine D4.4 receptor expressed in CHO cells by microplate scintillation counting. It is filed as cell-based. The gist of the method:
(§1)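 Human D2L or D3 receptor stably expressed in HEK cells, or D4.4 in CHO cells. Competition binding against [3H]spiperone as the D2-like radioligand. Ki values in nM are means of two or three experiments, each run in triplicate, ± SEM.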
A general note: Displacement assays read how much labelled ligand stays bound in the presence of the test substance.

The target of assay [4] is T1, D(1A) dopamine receptor. Put plainly: Displacement of [3H]SCH23390 from human recombinant dopamine D1 receptor expressed in HEK293 cells by microplate scintillation counting. It is filed as cell-based. The method, boiled down:
(§2)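 Human D1 or D5 receptor stably expressed in HEK cells. Ki values in nM are means of two or three experiments, each run in triplicate, ± SEM.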

Assay [5] addresses D(3) dopamine receptor (Homo sapiens, UniProt P35462). Nature of the assay: Displacement of [3H]radioligand from human recombinant dopamine D3 receptor expressed in HEK293 cells by microplate scintillation counting. It counts as cell-based. The method, boiled down: as §1
The target in assay [6] is T2, D(2) dopamine receptor. Put plainly: Displacement of [3H]spiperone from human recombinant dopamine D2L receptor expressed in HEK293 cells by microplate scintillation counting. It is filed as cell-based. The method, boiled down:
as §1

Assay [7] concerns the target D(1B) dopamine receptor (Homo sapiens, UniProt P21918). Nature of the assay: Displacement of [3H]radioligand from human recombinant dopamine D5 receptor expressed in HEK293 cells by microplate scintillation counting. It counts as cell-based. The method, boiled down: as §2
Assay [8] can be described thus: Selectivity for dopamine D5 receptor over dopamine D1 receptor.

D(3) dopamine receptor, sequence (P35462 whole entry): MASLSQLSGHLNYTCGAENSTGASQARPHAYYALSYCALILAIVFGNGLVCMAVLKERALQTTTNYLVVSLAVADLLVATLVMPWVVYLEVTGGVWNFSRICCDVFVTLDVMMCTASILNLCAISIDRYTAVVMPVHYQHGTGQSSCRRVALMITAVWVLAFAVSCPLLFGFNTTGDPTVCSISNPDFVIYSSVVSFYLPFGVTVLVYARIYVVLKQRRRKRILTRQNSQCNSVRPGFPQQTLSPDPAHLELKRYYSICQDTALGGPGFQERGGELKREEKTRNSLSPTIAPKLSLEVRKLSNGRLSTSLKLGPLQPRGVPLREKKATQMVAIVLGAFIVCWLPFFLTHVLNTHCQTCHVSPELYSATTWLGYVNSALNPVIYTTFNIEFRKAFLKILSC
T2 sequence (P14416 whole entry): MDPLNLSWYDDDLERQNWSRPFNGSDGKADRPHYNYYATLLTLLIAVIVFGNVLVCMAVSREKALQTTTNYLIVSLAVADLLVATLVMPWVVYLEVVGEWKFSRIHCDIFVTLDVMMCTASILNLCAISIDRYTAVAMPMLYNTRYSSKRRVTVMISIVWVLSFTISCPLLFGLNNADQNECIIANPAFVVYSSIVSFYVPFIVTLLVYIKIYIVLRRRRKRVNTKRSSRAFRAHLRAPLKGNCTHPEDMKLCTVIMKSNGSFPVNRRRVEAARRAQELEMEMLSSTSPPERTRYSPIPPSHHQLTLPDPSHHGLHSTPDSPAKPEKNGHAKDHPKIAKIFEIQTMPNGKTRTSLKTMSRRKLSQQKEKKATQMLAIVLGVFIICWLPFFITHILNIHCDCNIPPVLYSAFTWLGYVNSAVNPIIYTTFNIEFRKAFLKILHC
T1 sequence (P21728 whole entry): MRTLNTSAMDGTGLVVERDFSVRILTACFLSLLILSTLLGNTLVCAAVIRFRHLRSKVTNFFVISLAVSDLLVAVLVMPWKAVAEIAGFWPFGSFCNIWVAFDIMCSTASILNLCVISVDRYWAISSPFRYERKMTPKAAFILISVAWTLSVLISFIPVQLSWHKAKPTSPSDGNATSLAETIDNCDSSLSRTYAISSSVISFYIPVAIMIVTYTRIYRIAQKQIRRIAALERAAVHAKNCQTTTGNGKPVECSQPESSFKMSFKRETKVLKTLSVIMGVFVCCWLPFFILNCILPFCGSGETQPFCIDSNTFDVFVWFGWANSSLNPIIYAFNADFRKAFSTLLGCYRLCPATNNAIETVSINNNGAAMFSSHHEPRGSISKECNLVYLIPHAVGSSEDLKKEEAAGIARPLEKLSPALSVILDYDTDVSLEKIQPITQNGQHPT
D(1B) dopamine receptor, sequence (P21918 whole entry): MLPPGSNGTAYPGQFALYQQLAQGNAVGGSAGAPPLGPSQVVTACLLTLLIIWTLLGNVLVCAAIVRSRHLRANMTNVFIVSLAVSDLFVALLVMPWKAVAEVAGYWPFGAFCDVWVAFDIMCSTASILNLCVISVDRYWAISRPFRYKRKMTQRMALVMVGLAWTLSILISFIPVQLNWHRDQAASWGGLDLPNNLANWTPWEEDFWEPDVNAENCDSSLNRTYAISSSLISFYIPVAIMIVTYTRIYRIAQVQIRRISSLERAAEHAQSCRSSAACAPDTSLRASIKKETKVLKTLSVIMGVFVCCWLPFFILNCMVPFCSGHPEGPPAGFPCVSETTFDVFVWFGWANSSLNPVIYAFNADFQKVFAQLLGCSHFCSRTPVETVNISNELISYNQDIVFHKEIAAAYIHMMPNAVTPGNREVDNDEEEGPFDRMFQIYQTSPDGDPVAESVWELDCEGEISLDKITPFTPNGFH

As for `CN1CCc2ccccc2Cc2[nH]c3ccccc3c2CC1`, the result in assay [1] and in assay [2] was Active.
Take `CN1CCc2ccccc2Cc2c[nH]c3cccc(c23)C1`: the Ki in assay [3], in assay [4], in assay [5], in assay [6] and in assay [7] was greater than 10000 nM each time.
On to `CN1Cc2ccccc2[C@@H]2c3cccc4[nH]cc(c34)C[C@H]21`, for which the Selectivity ratio in assay [8] came to 10.
For `c1ccc2c(c1)CCN1CCc3cccc4[nH]cc(c34)C21` (centres undefined), the Ki in assay [3] was greater than 10000 nM; in assay [4], 1840 nM; in assay [5], greater than 10000 nM; in assay [6], 4460 nM; in assay [7] it was 1520 nM. Moreover, the outcome in assay [1] and in assay [2] was Active.
For the compound `CN1CCc2ccccc2Cc2c[nH]c3cccc(c23)CC1`, the Ki was found to be 39.1 nM in assay [3]; 4.2 nM in assay [4]; 42.9 nM in assay [5]; 4 nM in assay [6]; 2.5 nM in assay [7]. Besides, the result in assay [1] and in assay [2] was Active.
Regarding `c1ccc2c(c1)CCN1Cc3cccc4[nH]cc(c34)C21` (centres undefined), the Ki in assay [3] was greater than 10000 nM. Moreover, the result in assay [1] and in assay [2] was Active.
Turning to `CN1CCc2ccccc2Cc2c([nH]c3ccccc23)CC1`, the Ki in assay [3] was 225 nM; in assay [4] it was 28.5 nM; in assay [5], 513 nM; in assay [6], 55.1 nM; in assay [7] it was 10.3 nM. In addition, the result in assay [1] and in assay [2] was Active.
On to `c1ccc2c(c1)CCN1CCc3[nH]c4ccccc4c3C21` (centres undefined), for which the Ki in assay [3] is greater than 10000 nM; in assay [4], 2100 nM; in assay [5], greater than 10000 nM; in assay [6], 1480 nM; in assay [7], greater than 10000 nM. Further, the outcome in assay [1] and in assay [2] was Active.
